This excerpt belongs to a sample that is enriched for hits.
L major viab – Leishmania major promastigote growth inhibition, primary screen; Leishmania major promastigotes, resazurin fluorescence viability; inhibition, % at 10 µM; 9% of 200,000 active;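 also: promastigotes grown with compound for 44 hours at 28 °C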
GSH fluor – compound fluorescence on glutathione beads, profiling panel, artefact control, biophysical, 488/530 nm, flow cytometry; GSH beads flow cytometry, compound fluorescence 488/530 nm; hits give high values; fluorescence (KMESF) at 10 µM; 0.25% of 190,000 active; AID 1776, 2009; in the data active = fluorescence above about 89;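 also: glutathione beads carrying GST-tagged Bcl family fusion proteins plus one bare bead set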
ABCB1 block – ABCB1 efflux pump inhibitors, primary screen, cell-based, multiplex, flow cytometry, ABCG2 counter-screen. CCRF-Adr cells, JC-1 efflux. AID 1326, 2008. ATP-dependent translocase ABCB1 (Homo sapiens), P08183. inhibition, % at 6.6 µM. 0.067% of 190,000 active; in the data active = inhibition above about 40%;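 also: higher value means more JC-1 retained so stronger ABCB1 efflux block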
ABCG2 block – ABCG2 efflux pump inhibitors, primary screen, multiplex with ABCB1, IgMXP3 cells, flow cytometry; Broad substrate specificity ATP-binding cassette transporter ABCG2 (Homo sapiens), Q9UNQ0; JC-1 efflux; inhibition, % at 6.6 µM; 0.1% of 190,000 active; AID 1325, 2008;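 active = inhibition above 80%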
Target sequence (Q9UNQ0 whole entry, looked up): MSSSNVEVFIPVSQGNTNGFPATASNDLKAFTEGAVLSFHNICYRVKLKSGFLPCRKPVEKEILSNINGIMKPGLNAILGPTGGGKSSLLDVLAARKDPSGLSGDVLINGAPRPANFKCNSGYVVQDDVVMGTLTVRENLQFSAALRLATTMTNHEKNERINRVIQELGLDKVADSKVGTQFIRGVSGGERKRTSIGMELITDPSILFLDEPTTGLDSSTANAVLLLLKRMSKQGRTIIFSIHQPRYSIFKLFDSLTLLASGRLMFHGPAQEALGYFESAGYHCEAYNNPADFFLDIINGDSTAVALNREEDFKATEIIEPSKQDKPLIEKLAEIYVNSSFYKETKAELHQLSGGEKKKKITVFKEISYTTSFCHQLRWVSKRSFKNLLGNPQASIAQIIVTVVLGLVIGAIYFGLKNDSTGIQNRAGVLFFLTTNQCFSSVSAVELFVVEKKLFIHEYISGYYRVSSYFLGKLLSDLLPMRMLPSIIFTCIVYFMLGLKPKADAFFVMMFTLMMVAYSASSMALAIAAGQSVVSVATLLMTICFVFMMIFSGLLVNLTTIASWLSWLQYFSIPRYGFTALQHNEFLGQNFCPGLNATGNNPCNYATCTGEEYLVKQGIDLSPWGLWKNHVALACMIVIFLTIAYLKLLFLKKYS
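Test system: ABCG2 IgMXP3 and barcoded ABCB1 CCRF-Adr cell mix; Schedule: cells with compound and JC-1, 10 min at 25 °C, rotating, no wash; Technique: flow cytometry of retained JC-1 fluorescence; Measure: % inhibition of efflux relative to nicardipine and DMSO; Controls: nicardipine high and DMSO low controls.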
Avidin bead fluor – green autofluorescence of compounds with avidin beads – biophysical, 488/530 nm, flow cytometry, artefact control, profiling panel; 0.38% of 220,000 active; compound fluorescence 488/530 nm; hits give high values; fluorescence (KMESF) at 10 µM; in the data active = fluorescence above about 47
PKD1 kinase inh – inhibitors of human PKD1 kinase, biochemical, fluorescence polarization. 0.056% of 200,000 active. AID 797, 2007. Serine/threonine-protein kinase D1 (Homo sapiens), Q15139. PKD1 kinase fluorescence polarization assay. inhibition, % (concentration not given with the values)
Hits are given with their value; – = inactive; · = no result shown. Rule as the data show it, unless noted: active = inhibition above about 50%; inactive = the rest.

SMILES	L major viab	GSH fluor	ABCB1 block	ABCG2 block	Avidin bead fluor	PKD1 kinase inh
CCCC(=O)N1CCN(c2ccc(NC(=O)c3ccc(Br)o3)cc2)CC1	–	–	–	–	–	–
COc1ccc(NC(=O)CCCn2c(=O)oc3ccccc32)cc1Cl	58	–	–	–	–	–
COc1cc(C2=NC(CO)(CO)CO2)cc(OC)c1OC	–	–	–	–	–	–
CC(C)COc1ccc(C(=O)Nc2ccc(SC(F)F)cc2)cc1	52.4	–	–	–	–	–
COc1cc(CNC2CCCC2)c(Br)cc1OC1CCCC1	–	–	–	–	–	–
O=C(Cc1ccccc1)N/N=C/c1ccc([N+](=O)[O-])s1	100.6	–	–	–	–	–
CC1=CCC2C(=O)N(CCc3c[nH]c4ccccc34)C(=O)C2C1 (centres undefined)	98	–	–	–	–	–
CCOc1cccc(-c2nc(C(N)=O)c3[nH]c(=O)n(-c4cccc(Cl)c4)c3n2)c1O	–	–	–	–	–	–
CCO/C(=C/c1sc2ccc(OC)cc2[n+]1CCCS(=O)(=O)[O-])CC	–	–	–	–	–	–
O=c1c2ccccc2c(-c2ccccc2)nn1-c1ccccc1	·	·	·	·	–	·
COC(=O)[C@@]1(Cc2ccccc2)[C@H]2c3cc(C(=O)N4CCCC4)n(Cc4ccsc4Br)c3C[C@H]2CN1C(=O)c1ccccc1	54	–	–	–	–	–
Cc1ccc(C(=O)NCc2ccco2)cc1[N+](=O)[O-]	–	–	–	–	–	–
CCOc1cc(/C=C2/C(=O)N(c3ccccc3)N=C2C)ccc1OC(=O)c1ccco1	–	–	–	–	–	–
O=S1(=O)C=C(Sc2nc3ccccc3s2)c2ccccc21	100	–	–	–	–	–
CCN(CC)C(=O)c1sc(NC(=O)C(Sc2ccccc2)c2ccccc2)c(C(=O)OC(C)C)c1C (centres undefined)	–	–	–	–	–	–
CC1(C)Cc2ccccc2C(N/N=C/c2ccc(Cl)cc2)=N1	–	–	–	–	–	–
CC(C)(C)NC(=O)NC(=O)COC(=O)c1ccco1	–	261	–	–	–	–
Cc1ccc(C)c(NC(=S)NC2CC3CCC(C2)N3Cc2ccco2)c1 (centres undefined)	–	–	–	–	–	–
CCc1nnc(NC(=O)C2Cc3ccccc3CN2S(=O)(=O)c2cccs2)s1 (centres undefined)	53	–	–	–	–	–
O=C(CSc1ncc(C(F)(F)F)cc1Cl)N1CCN(S(=O)(=O)c2ccc(Cl)cc2)CC1	90	–	–	–	–	–
CCO[C@@H]1OC(C(N)=O)=C[C@H](c2coc3ccccc3c2=O)[C@H]1CCCO	·	·	·	·	–	·
Cc1cc2cc(CN(Cc3ccc4c(c3)OCO4)Cc3nnnn3C3CCCC3)c(=O)[nH]c2cc1C	–	–	–	–	–	–
Cc1cc(C)c2nc3nc(C)c(C)cc3c(N)c2c1	100.3	–	–	–	–	–
O=C(NCCOC(=O)C1COc2ccccc2O1)c1cccnc1 (centres undefined)	–	–	–	–	–	–
Oc1c(N=NC(=S)Nc2ccccc2F)c2ccccc2n1Cc1ccc(F)cc1	90.7	–	–	–	–	–
SMILES	L major viab	GSH fluor	ABCB1 block	ABCG2 block	Avidin bead fluor	PKD1 kinase inh
C=CCn1c(COc2ccc(Cl)cc2)nnc1SCC(=O)N/N=C/c1cccc(O)c1	–	–	–	–	–	–
CCCCC(=Nc1ccc(N)cc1)C1=C(O)C(C(=O)OC)C(C)(C)CC1=O (centres undefined)	68	–	–	–	–	–
CCOc1ccc(N(C(=O)/C=C/C(=O)Nc2cc(C)on2)C(C(=O)NC2CCCC2)c2ccccc2C)cc1 (centres undefined)	87	–	–	–	–	–
CCn1c2ccccc2c2cc(CN3CCN(Cc4cc(OC)ccc4O)CC3)ccc21	–	–	–	–	–	–
O=C(CCC1CCCC1)NC1CCCCC1	–	–	–	–	–	–
COc1ccc(OC)c(S(=O)(=O)N2CCN(c3c(C)cccc3C)CC2)c1	–	–	–	–	–	–
COc1cc(NC(c2ccccc2)c2ccccc2)cc(OC)c1OC	96.3	–	–	–	–	–
Cc1ccc(O)c(-c2cc(-c3ccccc3[N+](=O)[O-])[nH]n2)c1	57	–	–	–	–	–
Cc1ccc(NC(=O)Nc2cccc([N+](=O)[O-])c2)cc1F	53.4	–	–	–	–	–
O=C(c1nnsc1S(=O)c1ccc(Cl)cc1)N1CCOCC1 (centres undefined)	100	–	–	–	–	–
O=C(Nc1ccccc1)Nc1cc(Cl)cc(Cl)c1	–	–	–	–	–	–
COc1ccc(/C=N\N=C2/SC(CC(=O)O)C(=O)N2c2ccc(O)cc2)cc1OC (centres undefined)	56	–	–	–	–	–
Cc1ccc(S(=O)(=O)NCc2ccc(C(=O)NCCCN3CCC(Cc4ccccc4)CC3)cc2)cc1	96	–	–	–	–	–
CCc1c(C)sc(NC(=S)Nc2cccnc2)c1C(=O)OC	–	–	–	–	–	–
Cc1cc(C(=O)OCC(=O)c2ccc(Br)s2)c(C)o1	–	269	–	–	–	–
COCCNC(=S)N(CCc1c(C)[nH]c2ccc(Cl)cc12)Cc1cccs1	52.8	–	–	–	–	–
CCOC(=O)N1CCN(S(=O)(=O)c2ccc3c(c2)CCN3C(=O)CC)CC1	–	–	–	–	–	–
O=C(CCl)N1c2ccccc2OCC1c1ccccc1 (centres undefined)	57	–	–	–	–	–
Cc1cccc(NC(=O)CSc2nnc(-c3ccc(S(=O)(=O)N4CCOCC4)cc3)n2C)c1	–	–	–	–	68	–
CCCCC(=O)NN(C)c1nc(-c2ccccc2)nnc1C(F)(F)F	–	–	–	–	–	–
CC(C)n1c(-c2ccc(N(C)C)cc2)nc2ccccc21	50	–	–	–	–	–
COC(=O)COc1cc(C)cc2oc(=O)c(CC(=O)OC)c(C)c12	–	–	–	–	60	–
Cc1ccc(S(=O)(=O)/C(=C/Cl)NC(=O)c2ccccc2)cc1	98.8	–	–	–	–	–
COc1ccc2oc(=O)c(-c3csc(Nc4cccc(O)c4)n3)cc2c1	99	–	–	–	–	–
CCC(=O)N1CCc2cc(S(=O)(=O)N3CCc4ccccc4C3)ccc21	–	–	–	–	–	–
CCC1(CC)NC(=O)N(CC(=O)Nc2sc3c(c2C(N)=O)CCC3)C1=O	–	–	–	–	–	–
COC(=O)c1nn(-c2ccccc2)c(=O)cc1O	–	–	–	–	–	–
CCOC(=O)C1(Cc2ccccc2Cl)CCN(S(=O)(=O)N(C)C)CC1	–	–	–	–	–	–
CCOC(=O)C1(CCOc2ccccc2)CCN(Cc2cnc(C)[nH]2)CC1	–	–	–	–	–	–

Screens (PubChem)
